Experimental data taken from ChEMBL document CHEMBL1255444, “In vitro antibacterial activities of JNJ-Q2, a new broad-spectrum fluoroquinolone” (Antimicrob Agents Chemother, 2010).
≈ marks a conversion by molar mass, not a printed value.

Tests used:
Format in all cases: functional
Pseudomonas aeruginosa = assay: Antibacterial activity against Pseudomonas aeruginosa ATCC 27853 by broth microdilution method
Outline: (§1)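 MICs by CLSI M07-A7 broth microdilution in cation-adjusted Mueller-Hinton medium. For S. pneumoniae the medium was supplemented with 5% lysed horse blood. CLSI quality control strains were run alongside as appropriate.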

Klebsiella aerogenes = assay: Antibacterial activity against Enterobacter aerogenes by broth microdilution method; outline: as §1
[1] = test system: Staphylococcus epidermidis; assay: Antibacterial activity against methicillin-, ciprofloxacin-resistant Staphylococcus epidermidis by broth microdilution method
[2] = test system: Staphylococcus epidermidis; assay: Antibacterial activity against methicillin-susceptible Staphylococcus epidermidis by broth microdilution method
Klebsiella pneumoniae = assay: Antibacterial activity against Klebsiella pneumoniae by broth microdilution method; outline: as §1
Providencia stuartii = assay: Antibacterial activity against Providencia stuartii by broth microdilution method; outline: as §1
Streptococcus pneumoniae [3] = assay: Antibacterial activity against ciprofloxacin-resistant Streptococcus pneumoniae by broth microdilution method
Outline: (§2)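 CLSI M07-A7 broth microdilution MIC. Medium was cation-adjusted Mueller-Hinton broth. For S. pneumoniae it was Mueller-Hinton supplemented with 5% lysed horse blood. CLSI quality-control strains were included as appropriate.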

[4] = test system: Staphylococcus epidermidis; assay: Antibacterial activity against methicillin-resistant Staphylococcus epidermidis by broth microdilution method
Enterobacter cloacae = assay: Antibacterial activity against Enterobacter cloacae by broth microdilution method
Escherichia coli = assay: Antibacterial activity against ciprofloxacin-resistant Escherichia coli by broth microdilution method; outline: as §2
Enterococcus faecalis = assay: Antibacterial activity against Enterococcus faecalis ATCC 29212 by broth microdilution method; outline: as §1
Staphylococcus aureus [5] = assay: Antibacterial activity against Staphylococcus aureus […] by broth microdilution method; outline: as §2
Enterococcus faecium = assay: Antibacterial activity against Enterococcus faecium by broth microdilution method; outline: as §1
Staphylococcus aureus [6] = assay: Antibacterial activity against methicillin-susceptible Staphylococcus aureus by broth microdilution method
Staphylococcus aureus [7] = assay: Antibacterial activity against methicillin-, ciprofloxacin-resistant Staphylococcus aureus by broth microdilution method; outline: as §2
Staphylococcus aureus [8] = assay: Antibacterial activity against methicillin-resistant Staphylococcus aureus by broth microdilution method; outline: as §2
Staphylococcus aureus [9] = assay: Antibacterial activity against methicillin-resistant Staphylococcus aureus isolate OC15425 harboring gyrA S84L and parC S80F mutant gene by agar dilution method
Outline: (§3)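 MICs for the resistance-selection studies were determined by CLSI agar dilution on Mueller-Hinton medium. For S. pneumoniae the medium was supplemented with 5% lysed horse blood. For MRSA fluctuation-assay strains an arithmetic agar dilution scheme was used for a more precise MIC.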

Streptococcus pyogenes = assay: Antibacterial activity against Streptococcus pyogenes by broth microdilution method; outline: as §1
Serratia marcescens = assay: Antibacterial activity against Serratia marcescens by broth microdilution method; outline: as §1
Citrobacter freundii = assay: Antibacterial activity against Citrobacter freundii by broth microdilution method; outline: as §1
Moraxella catarrhalis = assay: Antibacterial activity against Moraxella catarrhalis by broth microdilution method; outline: as §1
Staphylococcus aureus [10] = assay: Antibacterial activity against methicillin-resistant Staphylococcus aureus isolate OC8525 harboring wild type quinolone resistance-determining region by agar dilution method
Outline: (§4)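 CLSI agar dilution MIC on cation-adjusted Mueller-Hinton medium. These were the MIC values used for the resistance studies, and CLSI quality-control strains were included as appropriate.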

Streptococcus agalactiae = assay: Antibacterial activity against Streptococcus agalactiae by broth microdilution method; outline: as §1
Staphylococcus aureus [11] = assay: Antibacterial activity against methicillin-resistant Staphylococcus aureus isolate OC8532 harboring wild type quinolone resistance-determining region by agar dilution method; outline: as §4
Haemophilus influenzae = assay: Antibacterial activity against Haemophilus influenzae by broth microdilution method; outline: as §1
[12] = Antibacterial activity against Streptococcus sp. group C by broth microdilution method
Outline: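 MICs by broth microdilution following CLSI M07-A7 in cation-adjusted Mueller-Hinton medium, using isolates from the J&JPRD culture collection. CLSI quality control strains were included as appropriate.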

Staphylococcus aureus [13] = assay: Antibacterial activity against methicillin-resistant Staphylococcus aureus isolate OC11150 harboring gyrA S84L and parC S80Y mutant gene by agar dilution method; outline: as §3
Proteus mirabilis = assay: Antibacterial activity against Proteus mirabilis by broth microdilution method; outline: as §1
Streptococcus pneumoniae [14] = assay: Antibacterial activity against Streptococcus pneumoniae ATCC 49619 by broth microdilution method; outline: as §1

C[C@H]1COc2c(N3CCN(C)CC3)c(F)cc3c(=O)c(C(=O)O)cn1c23.C[C@H]1COc2c(N3CCN(C)CC3)c(F)cc3c(=O)c(C(=O)O)cn1c23.O [LEVOFLOXACIN]
MIC (Pseudomonas aeruginosa): 0.5 µg/mL | MIC50 (Pseudomonas aeruginosa): 0.5 µg/mL | MIC90 (Pseudomonas aeruginosa): 2 µg/mL | MIC50 (Klebsiella aerogenes): 0.06 µg/mL | MIC90 (Klebsiella aerogenes): 0.06 µg/mL | MIC50 [1]: 16 µg/mL | MIC90 [1]: 16 µg/mL | MIC [2]: 0.12 µg/mL | MIC50 [2]: 0.12 µg/mL | MIC90 [2]: 0.25 µg/mL | MIC50 (Klebsiella pneumoniae): 0.06 µg/mL | MIC90 (Klebsiella pneumoniae): 0.12 µg/mL | MIC50 (Providencia stuartii): 16 µg/mL | MIC90 (Providencia stuartii): 64 µg/mL | MIC50 (Streptococcus pneumoniae [3]): 16 µg/mL | MIC90 (Streptococcus pneumoniae [3]): 64 µg/mL | MIC50 [4]: 8 µg/mL | MIC90 [4]: 16 µg/mL | MIC50 (Enterobacter cloacae): 0.06 µg/mL | MIC90 (Enterobacter cloacae): 0.12 µg/mL | MIC50 (Escherichia coli): 16 µg/mL | MIC90 (Escherichia coli): 64 µg/mL

CN[C@H](CC(C)C)C(=O)N[C@H]1C(=O)N[C@@H](CC(N)=O)C(=O)N[C@H]2C(=O)N[C@H]3C(=O)N[C@H](C(=O)N[C@H](C(=O)O)c4cc(O)cc(O)c4-c4cc3ccc4O)[C@H](O)c3ccc(c(Cl)c3)Oc3cc2cc(c3O[C@@H]2O[C@H](CO)[C@@H](O)[C@H](O)[C@H]2O[C@H]2C[C@](C)(N)[C@H](O)[C@H](C)O2)Oc2ccc(cc2Cl)[C@H]1O [VANCOMYCIN]
MIC50 [1]: 2 µg/mL (≈ 1.38 µM) | MIC90 [1]: 2 µg/mL (≈ 1.38 µM) | MIC50 (Enterococcus faecalis): 2 µg/mL (≈ 1.38 µM) | MIC90 (Enterococcus faecalis): > 16 µg/mL | MIC50 [2]: 2 µg/mL (≈ 1.38 µM) | MIC90 [2]: 2 µg/mL (≈ 1.38 µM) | MIC50 (Staphylococcus aureus [5]): 1 µg/mL (≈ 0.69 µM) | MIC90 (Staphylococcus aureus [5]): 1 µg/mL (≈ 0.69 µM) | MIC50 (Enterococcus faecium): > 16 µg/mL | MIC90 (Enterococcus faecium): > 16 µg/mL | MIC50 (Staphylococcus aureus [6]): 1 µg/mL (≈ 0.69 µM) | MIC90 (Staphylococcus aureus [6]): 2 µg/mL (≈ 1.38 µM) | MIC50 (Staphylococcus aureus [7]): 1 µg/mL (≈ 0.69 µM) | MIC90 (Staphylococcus aureus [7]): 1 µg/mL (≈ 0.69 µM) | MIC50 (Staphylococcus aureus [8]): 1 µg/mL (≈ 0.69 µM) | MIC90 (Staphylococcus aureus [8]): 1 µg/mL (≈ 0.69 µM) | MIC50 [4]: 2 µg/mL (≈ 1.38 µM) | MIC90 [4]: 2 µg/mL (≈ 1.38 µM)

O=C(O)c1cn(C2CC2)c2cc(N3CCNCC3)c(F)cc2c1=O [CIPROFLOXACIN]
MIC (Staphylococcus aureus [9]): 12 µg/mL (≈ 36.2 µM) | MIC50 (Pseudomonas aeruginosa): 0.25 µg/mL (≈ 0.754 µM) | MIC90 (Pseudomonas aeruginosa): 0.5 µg/mL (≈ 1.51 µM) | MIC50 (Klebsiella aerogenes): 0.03 µg/mL (≈ 0.0905 µM) | MIC90 (Klebsiella aerogenes): 0.03 µg/mL (≈ 0.0905 µM) | MIC50 [1]: 64 µg/mL (≈ 193 µM) | MIC90 [1]: 128 µg/mL (≈ 386 µM) | MIC50 (Enterococcus faecalis): 1 µg/mL (≈ 3.02 µM) | MIC90 (Enterococcus faecalis): > 16 µg/mL | MIC50 (Streptococcus pyogenes): 0.5 µg/mL (≈ 1.51 µM) | MIC90 (Streptococcus pyogenes): 1 µg/mL (≈ 3.02 µM) | MIC50 [2]: 0.25 µg/mL (≈ 0.754 µM) | MIC90 [2]: 0.5 µg/mL (≈ 1.51 µM) | MIC50 (Serratia marcescens): 0.12 µg/mL (≈ 0.362 µM) | MIC90 (Serratia marcescens): 0.25 µg/mL (≈ 0.754 µM) | MIC50 (Citrobacter freundii): 2 µg/mL (≈ 6.04 µM) | MIC90 (Citrobacter freundii): > 4 µg/mL | MIC50 (Providencia stuartii): 32 µg/mL (≈ 96.6 µM) | MIC90 (Providencia stuartii): 64 µg/mL (≈ 193 µM) | MIC50 (Staphylococcus aureus [5]): 16 µg/mL (≈ 48.3 µM) | MIC90 (Staphylococcus aureus [5]): > 32 µg/mL | MIC50 (Enterococcus faecium): 4 µg/mL (≈ 12.1 µM) | MIC90 (Enterococcus faecium): > 16 µg/mL | MIC50 (Moraxella catarrhalis): 0.06 µg/mL (≈ 0.181 µM) | MIC90 (Moraxella catarrhalis): 0.06 µg/mL (≈ 0.181 µM) | MIC (Staphylococcus aureus [10]): 3 µg/mL (≈ 9.05 µM) | MIC50 (Staphylococcus aureus [7]): > 32 µg/mL | MIC90 (Staphylococcus aureus [7]): 32 µg/mL (≈ 96.6 µM) | MIC50 (Streptococcus pneumoniae [3]): 32 µg/mL (≈ 96.6 µM) | MIC90 (Streptococcus pneumoniae [3]): 64 µg/mL (≈ 193 µM) | MIC50 (Staphylococcus aureus [8]): 16 µg/mL (≈ 48.3 µM) | MIC90 (Staphylococcus aureus [8]): > 32 µg/mL | MIC50 [4]: 16 µg/mL (≈ 48.3 µM) | MIC90 [4]: 64 µg/mL (≈ 193 µM) | MIC50 (Streptococcus agalactiae): 1 µg/mL (≈ 3.02 µM) | MIC90 (Streptococcus agalactiae): 1 µg/mL (≈ 3.02 µM) | MIC (Staphylococcus aureus [11]): 0.6 µg/mL (≈ 1.81 µM) | MIC (Haemophilus influenzae): 0.008 µg/mL (≈ 0.0241 µM) | MIC50 (Haemophilus influenzae): 0.008 µg/mL (≈ 0.0241 µM) | MIC90 (Haemophilus influenzae): 0.015 µg/mL (≈ 0.0453 µM) | MIC50 (Escherichia coli): 64 µg/mL (≈ 193 µM) | MIC90 (Escherichia coli): 256 µg/mL (≈ 773 µM) | MIC50 [12]: 0.25 µg/mL (≈ 0.754 µM) | MIC90 [12]: 1 µg/mL (≈ 3.02 µM) | MIC (Staphylococcus aureus [13]): 12 µg/mL (≈ 36.2 µM) | MIC50 (Proteus mirabilis): 0.03 µg/mL (≈ 0.0905 µM) | MIC90 (Proteus mirabilis): 0.06 µg/mL (≈ 0.181 µM)

CC1(C)S[C@@H]2[C@H](NC(=O)Cc3ccccc3)C(=O)N2[C@H]1C(=O)O [PENICILLIN G]
MIC50 (Streptococcus pneumoniae [14]): 0.06 µg/mL (≈ 0.179 µM) | MIC90 (Streptococcus pneumoniae [14]): 2 µg/mL (≈ 5.98 µM)
